Columns and labels:
Rpn13-Uch37 interaction = conditions: ref VanderLinden et al., 2015; cited from earlier work
Uch37 = target: T1, Uch37 (Homo sapiens, UniProt Q9Y5K5); conditions: ref VanderLinden et al., 2015; cited from earlier work
T1 sequence (Q9Y5K5 1-329): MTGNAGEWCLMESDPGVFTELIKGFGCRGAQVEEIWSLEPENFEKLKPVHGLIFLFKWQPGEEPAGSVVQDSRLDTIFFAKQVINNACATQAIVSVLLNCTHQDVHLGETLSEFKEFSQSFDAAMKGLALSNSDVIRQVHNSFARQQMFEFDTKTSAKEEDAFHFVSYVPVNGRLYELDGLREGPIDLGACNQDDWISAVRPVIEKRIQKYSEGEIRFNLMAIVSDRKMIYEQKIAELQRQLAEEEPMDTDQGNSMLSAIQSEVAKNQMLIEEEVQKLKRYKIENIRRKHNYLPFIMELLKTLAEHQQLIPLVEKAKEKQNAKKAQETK

SK-MEL-5 cells = format: cell-based, Homo sapiens; conditions: endogenous Rpn13 depleted by UTR siRNA; Fig. 6E
Method in brief: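 SK-MEL-5 endogenous Rpn13 was depleted with UTR-targeting siRNA (50 nM) for 24 h. Cells at 70–80% confluency were then transfected with 2 μg wild-type or Q337A/Q338A FLAG-Rpn13 plasmid (Omnifect) per 6-well. Test compound was given at graded concentrations for 24 h. CellTiter-Glo 2.0 luminescence was normalized to vehicle, in technical triplicate and biological duplicate, with SD reported.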

B1: Rpn13Q337A/Q338A: Rpn13 double mutant defective in Uch37 activation, FLAG-tagged, expressed from plasmid (protein, UniProt Q16186 2-407, looked up, variant Q337A Q338A)
Proteasomal ubiquitin …: TTSGALFPSLVPGSRGASNKYLVEFRAGKMSLKGTTVTPDKRKGLVYIQQTDDSLIHFCWKDRTSGNVEDDLIIFPDDCEFKRVPQCPSGRVYVLKFKAGSKRLFFWMQEPKTDQDEEHCRKVNEYLNNPPMPGALGASGSSGHELSALGGEGGLQSLLGNMSHSQLMQLIGPAGLGGLGGLGALTGPGLASLLGSSGPPGSSSSSSSRSQSAAVTPSSTTSSTRATPAPSAPAAASATSPSPAPSSGNGASTAASPTQPIQLSDLQSILATMNVPAGPAGGQQVDLASVLTPEIMAPILANADVQERLLPYLPSGESLPQTADEIQNTLTSPQFAAALGMFSAALASGQLGPLMCQFGLPAEAVEAANKGDVEAFAKAMQNNAKPEQKEGDTKDKKDEEEDMSLD
modifications: FLAG tag
effect of mutations on physical interaction with Uch37 (Rpn13-Uch37 interaction): the mutations do not affect the physical interaction of the two proteins
stimulation of Uch37 relative to wild-type Rpn13 (Uch37): about 30%
viability upon expression of Rpn13 double mutant (SK-MEL-5 cells): no significant effect on viability

Reference: publication PMC7680388 (Cell chemical biology, 2020)
